# Columns and labels:
# [1] = Stability of stock solutions; assay type: physicochemical; conditions: 12 h at room temperature and a week at −20 °C
# Summary of the method: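 Stock solutions: analyte 1.0 mg/mL in water, aripiprazole internal standard 1 mg/mL in methanol. Held 12 h at room temperature, and tested daily over 1 week during storage at −20 °C. Compared against freshly prepared standards by UPLC/MS/MS.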
# [2] = test system: neurotoxic and stimulant effects of METH; conditions: mouse; ref Kaushal et al., 2011, 2012; cited from earlier work
# [3] = ref Seminerio et al., 2012b, cited from earlier work
# [4] = test system: both subtypes of sigma receptors; conditions: radioligand binding; ref Seminerio et al., 2012b; cited from earlier work
# [5] = test system: METH-induced memory impairment; conditions: mouse; ref Seminerio et al., 2012a; cited from earlier work
# [6] = test system: cocaine-induced convulsions; conditions: mice, toxic dose of cocaine; ref Seminerio et al., 2012b; cited from earlier work
# [7] = Intravenous pharmacokinetic study in rats; assay type: in vivo, male Sprague–Dawley rats; conditions: rat
# Summary of the method: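 Male Sprague–Dawley rats (n = 6, 260–280 g), fasted overnight, given water after dosing and food from 4 h post-dose. Single 5 mg/kg i.v. dose via jugular-vein cannula. Blood (0.15 mL) drawn via cannula pre-dose and at 2–480 min and 12–42 h. Plasma separated at 10,000 g, 10 min, 4 °C, and stored at −20 °C. Chloroform extraction with aripiprazole internal standard, UPLC/MS/MS, then non-compartmental analysis.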
# [8] = Stability of AZ66 in rat plasma at various storage conditions; assay type: in vitro ADME
# Summary of the method: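 Rat plasma QC samples at 10, 400 and 3000 ng/mL, six replicates each. Conditions: three freeze–thaw cycles at −20 °C; −20 °C for 30 days; room temperature for 12 h; processed extracts held in the autosampler at 25 °C for 24 h. Analysed by chloroform liquid–liquid extraction and UPLC/MS/MS with aripiprazole internal standard. Compared against freshly prepared standards; bias = 100×(measured−actual)/actual.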
# [9] = test system: METH-induced dopaminergic neurotoxicity and hyperthermia; conditions: Swiss Webster mice, intraperitoneal; ref Seminerio et al., 2012a; cited from earlier work
# [10] = male, Sprague-Dawley, plasma, iv, 5 mg/kg
# [11] = processed plasma samples, auto-sampler 24 h (25 °C), spiked 10 ng/mL
# [12] = processed plasma samples, auto-sampler 24 h (25 °C), spiked 400 ng/mL
# [13] = rat plasma, long-term 30 days (−20 °C), spiked 10 ng/mL
# [14] = rat plasma, long-term 30 days (−20 °C), spiked 400 ng/mL
# [15] = rat plasma, long-term 30 days (−20 °C), spiked 3000 ng/mL
# [16] = rat plasma, short-term 12 h (25 °C), spiked 10 ng/mL
# [17] = rat plasma, short-term 12 h (25 °C), spiked 400 ng/mL
# [18] = rat plasma, short-term 12 h (25 °C), spiked 3000 ng/mL
# [19] = rat plasma, three freeze–thaw cycles (−20 °C), spiked 400 ng/mL
# [20] = rat plasma, three freeze–thaw cycles (−20 °C), spiked 3000 ng/mL
smiles,measurement,setting,value
"O=C1CCc2ccc(OCCCCN3CCN(c4cccc(Cl)c4Cl)CC3)cc2N1 [IS, aripiprazole, reference compound]",Stability of stock solutions,[1],stable
c1ccc(CCN2CCCCC2)cc1 [AC927],effect on neurotoxic effects of METH,[2],attenuated
same,effect on stimulant effects of METH,[2],attenuated
"S=c1sc2ccccc2n1CCCCN1CCN(C2CCCCC2)CC1 [CM156, 3-[4-(4-cyclohexylpiperazin-1-yl)butyl]benzo[d]thiazole-2(3H)-thione]",in vitro half-life,[3]; rat liver microsomes,4.62 min
same,effect on neurotoxic effects of METH,[2],attenuated
same,effect on stimulant effects of METH,[2],attenuated
"CC(CCCn1c(=O)sc2cc(F)ccc21)N1CCN(C2CCCCC2)CC1 (stereo not shown) [AZ66, 3-[4-(4-cyclohexylpiperazin-1-yl)pentyl]-6-fluorobenzo[d] thiazole-2(3H)-one]",affinity for both subtypes of sigma receptors,[4],high nanomolar affinity
same,selectivity over a wide battery of CNS targets,[4],highly selective
same,Stability of stock solutions,[1],stable
same,effect on memory impairment caused by repeated intake of METH,[5],attenuated the memory impairment
same,attenuation of cocaine-induced convulsions,[6],significantly attenuate convulsions
same,Cmax,[7]; [10],1200 ± 200 ng/mL
same,MRT,[7]; [10],7.6 ± 0.7 h
same,Vd,[7]; [10],30.1 ± 3.6 L/kg
same,clearance,[7]; [10],43.3 mL/min/kg
same,half-life,[7]; [10],7.9 ± 0.3 h
same,CL (total clearance),"[7]; i.v. 5 mg/kg, n=6, mean ± SD",43.3 ± 6.7 mL/min/kg
same,Stability in reconstituted samples in the auto-sampler,[8]; 25 °C for 24 h,stable
same,Bias,[8]; [11],1.7%
same,Measured concentration,[8]; [11],10.1 ± 0.2 ng/mL
same,Bias,[8]; [12],0.8%
same,Measured concentration,[8]; [12],403.2 ± 18.6 ng/mL
same,Measured concentration,"[8]; processed plasma samples, auto-sampler 24 h (25 °C), spiked 3000 ng/mL",3222 ± 79.4 ng/mL
same,Bias,[8]; [13],0.3%
same,Measured concentration,[8]; [13],10.2 ± 0.4 ng/mL
same,Bias,[8]; [14],−0.4%
same,Measured concentration,[8]; [14],402.4 ± 7.1 ng/mL
same,Bias,[8]; [15],−0.6%
same,Measured concentration,[8]; [15],3028 ± 55.0 ng/mL
same,Bias,[8]; [16],1.3%
same,Measured concentration,[8]; [16],10.2 ± 0.2 ng/mL
same,Bias,[8]; [17],−0.5%
same,Measured concentration,[8]; [17],401.4 ± 3.5 ng/mL
same,Bias,[8]; [18],1.0%
same,Measured concentration,[8]; [18],3015 ± 30.6 ng/mL
same,Measured concentration,"[8]; rat plasma, three freeze–thaw cycles (−20 °C), spiked 10 ng/mL",10.2 ± 0.7 ng/mL
same,Bias,[8]; [19],−0.6%
same,Measured concentration,[8]; [19],396.1 ± 12.7 ng/mL
same,Bias,[8]; [20],0.2%
same,Measured concentration,[8]; [20],2990 ± 42.9 ng/mL
same,Short-term stability in rat plasma,[8]; room temperature for 12 h (25 °C),stable
same,Freeze–thaw stability in rat plasma,"[8]; three freeze–thaw cycles, 10, 400 and 3000 ng/mL",stable
same,Long-term stability in rat plasma,[8]; −20 °C for 30 days,stable
same,in vitro half-life compared with CM156,[3]; in vitro,appreciably longer half-life
same,effect on METH-induced dopaminergic neurotoxicity,[9],attenuate
same,effect on METH-induced hyperthermia,[9],attenuate

# — PMC4122523 (Biomedical chromatography : BMC, 2013)
